Rows were chosen to be rich in hits. Some 2.3% of all compounds tested hit in one or more screens of this group.
TRPC6 inh: mouse TRPC6 channel inhibition; B-score at 10 µM; hit rate 1.1% among 310,000; HEK293-TRPC6, membrane potential dye, ACh-evoked depolarization; hits give low values; Q61143;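 active = B-score under library mean minus 3 SD, initial fluorescence not abnormally high, positive integrated signal ratio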;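 also: B-score derived from integrated fluorescence ratio over the kinetic read; more negative B-score means stronger inhibition of depolarization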
Target sequence (Q61143 whole entry, looked up): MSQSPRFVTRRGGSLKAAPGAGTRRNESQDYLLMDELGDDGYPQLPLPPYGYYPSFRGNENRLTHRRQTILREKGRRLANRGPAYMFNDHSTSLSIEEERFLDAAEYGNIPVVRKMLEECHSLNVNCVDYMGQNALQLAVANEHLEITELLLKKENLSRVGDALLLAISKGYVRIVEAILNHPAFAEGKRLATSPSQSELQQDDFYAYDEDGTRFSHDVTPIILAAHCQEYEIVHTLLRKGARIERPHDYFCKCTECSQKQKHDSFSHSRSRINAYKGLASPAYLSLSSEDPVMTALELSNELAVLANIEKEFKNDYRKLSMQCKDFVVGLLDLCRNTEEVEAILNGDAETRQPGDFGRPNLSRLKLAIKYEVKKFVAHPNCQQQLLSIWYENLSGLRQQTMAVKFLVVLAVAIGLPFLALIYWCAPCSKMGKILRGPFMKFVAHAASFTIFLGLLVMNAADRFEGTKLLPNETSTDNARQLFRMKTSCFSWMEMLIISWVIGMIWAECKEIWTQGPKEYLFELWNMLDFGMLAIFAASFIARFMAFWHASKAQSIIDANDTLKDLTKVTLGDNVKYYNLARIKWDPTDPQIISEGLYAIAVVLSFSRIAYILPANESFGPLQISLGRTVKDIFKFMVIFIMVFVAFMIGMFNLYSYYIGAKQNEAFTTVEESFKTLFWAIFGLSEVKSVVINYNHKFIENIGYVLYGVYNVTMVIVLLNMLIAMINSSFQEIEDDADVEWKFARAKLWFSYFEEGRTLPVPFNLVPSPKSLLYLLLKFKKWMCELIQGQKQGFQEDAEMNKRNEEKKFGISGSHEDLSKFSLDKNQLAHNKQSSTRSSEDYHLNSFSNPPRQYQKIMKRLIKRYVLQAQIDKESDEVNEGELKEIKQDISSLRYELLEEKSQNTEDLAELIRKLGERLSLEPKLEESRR
TRPC4 inh: inhibitors of mouse TRPC4 channel; B-score at 10 µM; HEK293 TRPC4beta/mu-opioid, DAMGO-evoked Fluo4 calcium flux; hits give low values; hit rate 0.39% among 300,000; AID 2247; Q9QUQ5;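 active = B-score over 3 SD under the library average, no early fluorescence shift, positive overall ratio signal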
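Assay system: HEK293 cells with stable TRPC4beta plus mu-opioid receptor expression; Probe or stimulus: DAMGO in two steps, submaximal then maximal; Dosing: single-point compound dosing; Measured by: Fluo4 calcium-dye fluorescence, kinetic read; Read-out basis: B score from integrated Fluo4 fluorescence ratio.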
TRPC4 PAM: allosterically enhances the mouse TRPC4 cation channel | AID 2227 | hit rate 0.42% among 310,000 | Q9QUQ5 | HEK293 TRPC4beta/mu-opioid, DAMGO EC20, Fluo-4 Ca2+ flux; hits give high values | B-score at 10 µM;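 active = B-score of calcium response area above 5 SD of library B-scores, with initial fluorescence ratio within 5 SD of library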;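 also: B-score of integrated fluorescence ratio over time as area under calcium response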
TRPC4 agonist: TRPC4 (mouse) channel activation. hit rate 0.49% among 310,000. Q9QUQ5. B-score at 10 µM. HEK293 TRPC4beta/mu-opioid, Fluo4 calcium fluorescence; hits give high values;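 active = B-score above 5 SD of library B-scores, and initial fluorescence ratio not above library mean plus 5 SD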;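 also: positive B-score marks a calcium rise read as TRPC4 activation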
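Assay system – TRPC4beta and mu-opioid receptor HEK293 stable cells · Measured by – Fluo4 fluorescence, kinetic · Schedule – dye loading 45 min room temperature, 110 s kinetic read · Read-out – B-scored integrated calcium fluorescence ratio · Controls – buffer and maximal DAMGO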
TRPC6 act: mouse TRPC6 channel activation; Q61143; HEK293-TRPC6 membrane potential dye fluorescence; hits give high values; B-score at 10 µM; hit rate 0.13% among 310,000; AID 2550;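 active = B-score of the integrated fluorescence ratio above library mean plus 3 SD, and starting fluorescence ratio within library mean plus 5 SD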;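 also: higher score means more depolarization so channel activation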
HEK293 MPD ctr: checks TRPC6 modulator effects in parental HEK293 cells; shares compounds with TRPC6 inh; hit rate 51% among 2,400; membrane potential dye fluorescence; membrane potential signal change, % at 10 µM;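 active = membrane potential signal moves up or down beyond 5 SD from buffer-only wells, on both duplicate plates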
HEK293 MPD ctr 2: second counter-screen for TRPC6 modulators: effect in parental HEK293 cells. membrane potential dye fluorescence; after compound, maximal acetylcholine stimulation. hit rate 14% among 2,400. AID 488926. inhibition, % at 10 µM. shares compounds with TRPC6 inh;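 active = membrane potential signal drops by more than 5 SD from the mean control signal, in both duplicate plates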;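 also: plate controls were acetylcholine ECmax control wells for no effect and buffer only wells for full effect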
TRPC4 ctr mod: tests whether TRPC6 modulators also affect mouse TRPC4. shares compounds with TRPC6 inh. hit rate 69% among 2,400. percent change from control (negative = decrease, positive = increase), % at 10 µM. AID 488927. HEK293 TRPC4/mu-opioid, membrane potential fluorescence;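 active = membrane potential signal moved up or down beyond 5 SD of buffer control wells, in both duplicate plates, actives on both sides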;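 also: plate controls were assay buffer wells for no effect and DAMGO maximal-effect wells for full effect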
TRPC4 ctr inh 2: second selectivity test of TRPC6 modulators against mouse TRPC4; shares compounds with TRPC6 inh; HEK293 TRPC4/mu-opioid, membrane potential dye fluorescence; stimulated with maximal-effect DAMGO; inhibition, % at 10 µM; hit rate 55% among 2,400; AID 488928;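 active = drop in membrane potential signal beyond 5 SD of the control wells in both duplicate plates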;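 also: TRPC4 counter screen for TRPC6 hits run under conditions tuned for TRPC6 not TRPC4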
TRPC6 block conf: confirmation of mouse TRPC6 inhibitors. shares compounds with TRPC6 inh. HEK293-TRPC6, membrane potential dye, ACh-evoked depolarization. inhibition, % at 10 µM. hit rate 43% among 3,300. AID 488960;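 active = fluorescence ratio falls more than 5 SD below the full-stimulation control mean, in both duplicate runs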;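 also: integrated fluorescence ratio of peak minus minimum over baseline after agonist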
TRPC6 act conf: confirmation of mouse TRPC6 activators; shares compounds with TRPC6 inh; HEK293-TRPC6 membrane potential dye fluorescence, FDSS; activation, % at 10 µM; hit rate 11% among 2,800; AID 488961;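 active = ratio signal rise beyond 5 SD above unstimulated control wells' mean, seen in both duplicate runs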;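 also: plate controls were buffer EC0 wells for no effect and acetylcholine ECmax response for full effect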
Starred values were filed as active, the others as inactive.

How did Cc1ccccc1OCC(O)Cn1c(=N)n(Cc2ccccc2)c2ccccc21 (stereo not given) do in these assays?
TRPC6 inh: -5.1*; TRPC4 inh: -6*; TRPC4 PAM: inactive; TRPC4 agonist: 64*; TRPC6 act: inactive; HEK293 MPD ctr: 120%*; HEK293 MPD ctr 2: inactive; TRPC4 ctr mod: 40%*; TRPC4 ctr inh 2: 102%*; TRPC6 block conf: 70%*

What do the screens show for `CCOC(=O)C1CCN(C(=O)c2sc3nc(C)nc(N4CCC(C)CC4)c3c2C)CC1`?
TRPC6 inh: -9*; TRPC4 inh: inactive; TRPC4 PAM: inactive; TRPC4 agonist: inactive; TRPC6 act: 14*; HEK293 MPD ctr: 198%*; HEK293 MPD ctr 2: inactive; TRPC4 ctr mod: 30%*; TRPC4 ctr inh 2: inactive; TRPC6 block conf: 78%*; TRPC6 act conf: 127%*

Results for CC1CCN(CCCNC(=O)c2nn(C)c3c2CS(=O)(=O)c2ccccc2-3)CC1 ?
TRPC6 inh: inactive; TRPC4 inh: inactive; TRPC4 PAM: inactive; TRPC4 agonist: inactive; TRPC6 act: inactive

What do the screens show for `Cc1ccc(-c2csc(N=C(N)N)n2)c(C)c1`?
TRPC6 inh: -5.5*; TRPC4 inh: inactive; TRPC4 PAM: inactive; TRPC4 agonist: inactive; TRPC6 act: inactive; HEK293 MPD ctr: 94%*; HEK293 MPD ctr 2: inactive; TRPC4 ctr mod: 12%*; TRPC4 ctr inh 2: 52%*; TRPC6 block conf: inactive

How did CCCCCC(=O)NNC(=S)NC(=O)c1ccccc1[N+](=O)[O-] do in these assays?
TRPC6 inh: inactive; TRPC4 inh: inactive; TRPC4 PAM: inactive; TRPC4 agonist: inactive; TRPC6 act: inactive

Results for O=C(Nc1ccc(Cl)c([N+](=O)[O-])c1)C(Sc1ccccc1)c1ccccc1 (stereo not given) ?
TRPC6 inh: inactive; TRPC4 inh: inactive; TRPC4 PAM: inactive; TRPC4 agonist: inactive; TRPC6 act: inactive

How did CNC(=O)CSCc1c(Cl)cccc1Cl do in these assays?
TRPC6 inh: -11*; TRPC4 inh: inactive; TRPC4 PAM: inactive; TRPC4 agonist: inactive; TRPC6 act: inactive; HEK293 MPD ctr: inactive; HEK293 MPD ctr 2: inactive; TRPC4 ctr mod: inactive; TRPC4 ctr inh 2: inactive; TRPC6 block conf: inactive; TRPC6 act conf: inactive

How did CCCCN(CCCC)CCNC(=O)c1cn(CC)c2ccc(S(=O)(=O)N3CCCC3)cc2c1=O do in these assays?
TRPC6 inh: -5*; TRPC4 inh: inactive; TRPC4 PAM: inactive; TRPC4 agonist: inactive; TRPC6 act: inactive; HEK293 MPD ctr: inactive; HEK293 MPD ctr 2: inactive; TRPC4 ctr mod: inactive; TRPC4 ctr inh 2: 50%*; TRPC6 block conf: inactive; TRPC6 act conf: inactive

How did Cc1ccc(NC(=O)Nc2ccc(F)cc2)cc1Cl do in these assays?
TRPC6 inh: inactive; TRPC4 inh: inactive; TRPC4 PAM: inactive; TRPC4 agonist: inactive; TRPC6 act: inactive

How did CCCCNc1nc2sc3c(c2c(=O)n1-c1cccc(Cl)c1)CCN(C)C3 do in these assays?
TRPC6 inh: -6.1*; TRPC4 inh: inactive; TRPC4 PAM: inactive; TRPC4 agonist: inactive; TRPC6 act: inactive; HEK293 MPD ctr: inactive; HEK293 MPD ctr 2: inactive; TRPC4 ctr mod: inactive; TRPC4 ctr inh 2: 58%*; TRPC6 block conf: inactive; TRPC6 act conf: inactive

Results for Cc1ccc(S(=O)(=O)N2CCCC2CNC(=O)c2ccc(F)c(F)c2)cc1 (stereo not given) ?
TRPC6 inh: inactive; TRPC4 inh: inactive; TRPC4 PAM: inactive; TRPC4 agonist: inactive; TRPC6 act: inactive

Results for COc1ccc(OC)c(-c2nc(C(=O)NCCCN3CCOCC3)cc3c2[nH]c2ccccc23)c1 ?
TRPC6 inh: -6*; TRPC4 inh: inactive; TRPC4 PAM: inactive; TRPC4 agonist: inactive; TRPC6 act: inactive; HEK293 MPD ctr: inactive; HEK293 MPD ctr 2: inactive; TRPC4 ctr mod: inactive; TRPC4 ctr inh 2: 48%*; TRPC6 block conf: inactive; TRPC6 act conf: inactive

How did COc1ccc(OC)c(NC(=O)Nc2ccc3[nH]ccc3c2)c1 do in these assays?
TRPC6 inh: inactive; TRPC4 inh: inactive; TRPC4 PAM: inactive; TRPC4 agonist: inactive; TRPC6 act: inactive

Results for S=C(NCc1ccccc1)N1CCc2ccccc2C1 ?
TRPC6 inh: inactive; TRPC4 PAM: inactive; TRPC4 agonist: inactive; TRPC6 act: inactive

What do the screens show for `O=C(O)CCN1C(=O)c2ccc(NC(=O)COc3ccccc3)cc2C1=O`?
TRPC6 inh: inactive; TRPC4 inh: inactive; TRPC4 PAM: inactive; TRPC4 agonist: inactive; TRPC6 act: inactive
